Shown are actives, neighbours in structure and some others; about 1.4% of the full set was active somewhere.
FXIa inh 1536 – human FXIa protease inhibitors, primary screen, biochemical, 1536-well | AID 798, 2007 | actives 0.14% (n = 220,000) | purified FXIa, Boc-Glu-Ala-Arg-AMC fluorogenic substrate | inhibition, % at 5 µM;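 active = inhibition of at least 40%; inactive = inhibition below 40%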;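 note: fluorescence of freed AMC excited at 355 nm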
KLK5 inh – human KLK5 protease inhibitors, primary screen, biochemical, 1536-well. recombinant hK5, fluorogenic AMC substrate cleavage. inhibition, % at 5 µM. actives 0.59% (n = 210,000);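 active = inhibition of 40% or more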
thrombin 1536 – human alpha-thrombin inhibitors, primary screen, counter-screen for coagulation protease inhibitor project, biochemical, 1536-well, fluorogenic AMC substrate | Boc-VPR-AMC fluorogenic substrate cleavage | inhibition, % at 5 µM | actives 0.26% (n = 220,000);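 active = inhibition at or above 40%; inactive = inhibition below 40%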
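System – human alpha-thrombin · Medium – pH 7.5 Tris (50 mM) with NaCl 150 mM, Tween 20 0.05% · Compound – single-point dosing at 5 µM, 0.2% DMSO · Incubation – enzyme reaction carried out at room temperature · Technique – fluorescence of released AMC, ex 355 nm, em 460 nm · Read-out basis – % inhibition of thrombin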
m-calpain inh – inhibitors of pig calpain II, primary screen, biochemical, fluorogenic peptide substrate, 1536-well | inhibition, % at 16 µM | purified calpain II, 30 min | actives 0.37% (n = 220,000);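 active = inhibition above about 50%, limit read from the data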
FXIIa inh 1536 – human FXIIa protease inhibitors, primary screen, biochemical, 1536-well. inhibition, % at 5 µM. purified FXIIa, Boc-QGR-AMC fluorogenic substrate, 2 h. AID 800, 2007. actives 0.3% (n = 220,000); in the data active = inhibition above about 40%
Target sequence (P00748 20-372 limits assumed): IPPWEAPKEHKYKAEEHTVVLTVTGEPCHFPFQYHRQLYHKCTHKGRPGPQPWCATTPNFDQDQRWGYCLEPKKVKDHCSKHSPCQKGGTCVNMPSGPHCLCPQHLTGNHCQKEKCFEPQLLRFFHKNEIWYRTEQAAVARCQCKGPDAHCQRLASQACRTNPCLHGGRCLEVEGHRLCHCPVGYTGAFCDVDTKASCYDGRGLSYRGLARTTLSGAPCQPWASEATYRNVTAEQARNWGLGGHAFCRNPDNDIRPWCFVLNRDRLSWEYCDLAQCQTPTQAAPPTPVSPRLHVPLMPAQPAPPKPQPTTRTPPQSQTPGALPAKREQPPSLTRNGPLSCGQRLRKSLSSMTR
Target sequence (P00748 373-615 limits assumed): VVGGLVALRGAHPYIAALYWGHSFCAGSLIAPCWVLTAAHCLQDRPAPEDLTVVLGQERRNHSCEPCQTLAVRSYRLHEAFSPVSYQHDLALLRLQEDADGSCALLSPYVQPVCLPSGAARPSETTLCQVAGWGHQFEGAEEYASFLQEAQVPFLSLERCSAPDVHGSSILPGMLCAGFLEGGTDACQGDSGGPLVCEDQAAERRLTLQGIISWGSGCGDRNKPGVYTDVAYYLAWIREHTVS
Of the large screens only hits and unclear results are named; the others gave an inactive call.

CCCN(CCC)S(=O)(=O)c1ccc(C(=O)NNc2nc(-c3ccccc3)c3cc(Br)ccc3n2)cc1	FXIa inh 1536 66
CC(C)c1ccc(NC(=O)C2CCCN(S(=O)(=O)c3cnc[nH]3)C2)cc1 (centres undefined)	KLK5 inh 62
O=C(NCCCc1ccccc1)c1ccc(Br)o1	KLK5 inh 49
COC(=O)c1cccc(NC(=O)c2cccnc2C(=O)O)c1C	none
c1csc(-c2nc3ccccc3[nH]2)c1	FXIIa inh 1536 42.8
O=C(COc1ccc(Nc2ccccc2)cc1)OCC(=O)N1CCCCC1	none
COc1cc2c3c(c1)C1(C(=O)N3C(C)(C)C=C2C)C(C#N)=C(N)Oc2cc(O)ccc21 (centres undefined)	KLK5 inh 64.0
CCOC(=O)CCNC(=O)Nc1ccc2nc(C)n(Cc3cccc(Cl)c3)c(=O)c2c1	m-calpain inh 66
CC(=O)Nc1ccc(NC(=O)c2ccccc2S(=O)(=O)c2ccc([N+](=O)[O-])cc2)cc1	none
Cc1occc1C(=O)NNC(=O)c1ccccc1Br	KLK5 inh 45.6
CCOc1ncccc1C(=O)OCC(=O)Nc1ccc(C(C)C)cc1	none
O=S(=O)(Nc1ccccc1)c1ccc(-c2csnn2)cc1	FXIIa inh 1536 43.4
CCCC/C(O)=N\S(=O)(=O)c1ccc(N=NN(C)C)cc1	KLK5 inh 70
O=S(=O)(Nc1ccc(-c2csc(-c3ccccc3)n2)cc1)c1ccc(F)cc1	m-calpain inh 55.5
COc1ccc(C(=O)NCC(C)(C)SCc2c(C)cc(C)cc2C)cc1	m-calpain inh 56
Brc1cccc(/C=N/Nc2nn[nH]n2)c1	FXIa inh 1536 102, FXIIa inh 1536 43
COc1cc2[nH]c(=S)n(CCN3CCOCC3)c(=O)c2cc1OC	KLK5 inh 104
O=C(NCCCN1CCOCC1)C1Cc2c(ccc3ccccc23)O1 (centres undefined)	none
O=C(O)CSCC(=O)NCc1cccc(C(F)(F)F)c1	thrombin 1536 40
O=C(COC(=O)CC1CC2CCC1C2)Nc1ccc(F)cc1 (centres undefined)	none (no result: FXIIa inh 1536)
COc1ccc(OC)c(C2CC(c3c(-c4ccccc4)c4cc(Cl)ccc4[nH]c3=O)=NN2S(C)(=O)=O)c1 (centres undefined)	KLK5 inh 42.1
O=C1C(C=NCCCN2CCOCC2)=C(O)c2ccccc21	KLK5 inh 59
Cc1ccc(N(C(=O)CNC(=O)c2ccco2)C(C(=O)NC2CCCC2)c2cccnc2)cc1C (centres undefined)	none
Cc1ccc(C)c(N(C(=O)Cc2cccs2)C(C(=O)NC2CCCC2)c2ccc(C)o2)c1 (centres undefined)	m-calpain inh 53
Cc1ccc(S(=O)(=O)NN2C(=O)/C(=C/c3cccs3)SC2=S)cc1	none
Cn1c(N)c(C(=O)COC(=O)CCC2CCCCC2)c(=O)n(C)c1=O	m-calpain inh 78.1
COc1cc(/C=N/NC(=O)c2ccc(CN3C(=O)c4cccc5cccc3c45)cc2)cc(OC)c1O	FXIa inh 1536 50
CCOc1ccccc1N1CCN(Cc2c(C)n(C)n(-c3ccccc3)c2=O)CC1	none
COc1ccc(/C=N/NC(=O)OC(C)(C)C)cc1OC	none
CNC(=O)NNC(=O)c1nc(-c2ccccc2)c(C)o1	KLK5 inh 42
Cc1ccc(NC(=O)CNc2ccc(OC(C)C)cc2)cc1	none
COc1ccc(COC(=O)NC2CCN(S(=O)(=O)c3ccc(OC)cc3)CC2)cc1	none
Cn1c(N)c(C(=O)COC(=O)CSc2ccccc2)c(=O)n(C)c1=O	none
Cc1ccc(O)c(-c2cc(-c3ccccc3[N+](=O)[O-])[nH]n2)c1	none
CS(=O)(=O)c1ccc(Cl)c(NC(=O)COC(=O)CNC(=O)c2ccccc2)c1	FXIa inh 1536 42
O=C(O)c1ccc(Cl)c(S(=O)(=O)Nc2cccc(C(=O)Nc3cccc(C(F)(F)F)c3)c2)c1	none
CC1CN(Cc2ccccc2)C(C)CC1O (centres undefined)	none
O=C(NCCc1csc(-c2ccc(C(F)(F)F)cc2)n1)c1cccs1	none
CCOc1cc(/C=N/n2cnnc2)ccc1OS(=O)(=O)c1ccccc1	m-calpain inh 63
COc1cc(C(=O)O/N=C(\N)c2ccncc2)cc(OC)c1OC	none
COc1ccc(Nc2nc(=O)c3cc([N+](=O)[O-])ccc3s2)cc1	m-calpain inh 60
CCOc1ccc(-n2c(C)nc3c(cnn3-c3ccc(Cl)cc3)c2=O)cc1	none
Cc1c(Cl)cnc(NC(=O)COC(=O)CCC(=O)c2cccs2)c1Cl	thrombin 1536 55
CC(=O)c1ccc(S(=O)(=O)Nc2ccc(-c3cn4c(n3)SCC4)cc2)cc1	thrombin 1536 42.0
Cc1ccc(/C=N/n2cnnc2)s1	KLK5 inh 52.7
COc1ccc(CN2C(=O)c3ccccc3C2=O)cc1C(=O)OC(C)C(=O)NC(N)=O (centres undefined)	none
CC1CCN(S(=O)(=O)c2ccc3c(c2)c(=O)c(C(=O)NCc2ccco2)cn3C)CC1	none
Cc1ccc(CN(Cc2ccccc2)C(=S)Nc2ccccc2C)o1	none
CC1=CC2=NC(=O)/C(=C\c3cccn3CCOc3cccc(C)c3)C(=N)N2O1	none
CC1(C)Oc2ccccc2OC1(O)c1ccc2ccccc2n1 (centres undefined)	none
COc1ccc(S(=O)(=O)N2CCC(NC(=O)OCc3c(Cl)cccc3Cl)CC2)cc1	m-calpain inh 65.0
COc1ccc(NS(=O)(=O)c2ccc(NS(=O)(=O)c3ccc(C)cc3)cc2)nn1	KLK5 inh 65
S=c1[nH]nc(-c2ccccn2)n1/N=C/c1ccc(-c2ccccc2Br)o1	none
Cc1cc(C)c(S(=O)(=O)Nc2ccc3c(c2)CCC3)c(C)c1	m-calpain inh 51
CC(=O)c1c(C)nn(C(=O)c2cccs2)c1C	KLK5 inh 56
Cc1ncsc1CCOC(=O)c1cccnc1	none
Cc1cc(C)nc(NS(=O)(=O)c2ccc(NC(=O)C3CC(=O)N(c4ccccc4)C3)cc2)n1 (centres undefined)	KLK5 inh 60
c1ccc(OCCn2c(-c3ccco3)nc3ccccc32)cc1	none
O=c1[nH]c(=O)n(Cc2ccco2)c2c1C(C(F)(F)F)(C(F)(F)F)N=C(c1ccc(F)cc1)N2	none
CS(=O)(=O)Nc1ccc(C2=NN(C(=O)c3ccco3)C(c3ccccc3F)C2)cc1 (centres undefined)	none
Cc1cc(C(=O)CN(Cc2ccc(F)cc2)S(=O)(=O)c2ccc3c(c2)OCCO3)c(C)n1C	m-calpain inh 58
O=C(CSc1nc2ccccc2c(=O)n1-c1ccccc1)N1CCCc2ccccc21	none
COc1ccc(-c2ncccc2OC(=O)C23CC4CC(CC(C4)C2)C3)cc1	KLK5 inh 60
CC(C)Cc1cc(C(=O)NCc2cccnc2)no1	none
CCCCc1noc(-c2c(-c3ccccc3Cl)noc2C)n1	none (no result: KLK5 inh)
Cc1cccc(OCCn2c(-c3ccco3)nc3ccccc32)c1	KLK5 inh 48

High-throughput results: PubChem, several laboratories
